INS-1E rescue: rescue of cytokine-induced death in INS-1E beta cells; actives 0.1% (n = 20,000); protection from cytokine-induced ATP loss, % at 10 µM; AID 488910; INS-1E cytokine-induced death, ATP luminescence, 48 h; normalised: neutral wells 0, positive control 100;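 active = mean replicate protection from cytokine-induced ATP loss at least 50% and at least 75% of replicates each reaching 50%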
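Material: INS-1E rat cells; Quantity: 8000 cells/well; Buffer or medium: phenol-red-free RPMI with 5% fetal bovine serum; Probe or stimulus: cytokine cocktail of IFN-γ, TNF-α and IL-1β; Compound dosing: single test concentration per compound, delivered by pin transfer; Incubation: 48 h co-treatment, 10 min post-lysis read; Signal: CellTiter-Glo luminescence.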
T cruzi HTS: blocks T. cruzi growth inside host cells; activity score (inhibition), % at 5.01 µM; intracellular Trypanosoma cruzi in host cells, plate reader; actives 4.9% (n = 22,000); in the data active = activity score above about 55%;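 note: parasites and compound incubated about four days before reading; 0% = median of neutral control wells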
A1 apoptosis 2: A1 inhibition read as caspase activation; caspase activation, % (test concentration not listed); MEF A1-2A-BIM cells, caspase-Glo luminescence, 3 h; percent of clofoctol response, DMSO zero; 24,000 tested, under 10 active; in the data active = caspase activation above about 5.9%
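Material: A1-2A-BIM-expressing MEF cells. Buffer or medium: RPMI-1640 plus 10% FBS. Incubation: cells settled overnight, compound exposure 3 h at 37 °C, 5% CO2. Signal: Caspase-Glo 3/7 luminescence, 1 h at room temperature.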
* hit, by the source's call; ? = inconclusive; . = no result given. Many of the other results were omitted from the sample, so hits are more common in it than they were.

SMILES	INS-1E rescue	T cruzi HTS	A1 apoptosis 2
O=C(O)CCCCCCC(=O)N/N=C/c1cc(F)ccc1O	-4	-7	-1
C[C@@H]1CN([C@H](C)CO)C(=O)Cc2cc(NC(=O)Nc3ccc(F)cc3)ccc2O[C@H]1CN(C)CC1CCCCC1	-40	60*	.
Brc1ccc2nc(N3CCCCCC3)nc(NC3CCN(Cc4ccccc4)CC3)c2c1	.	.	0
O=C(NCCO)C1=C[C@H](Oc2ccccc2I)[C@@H](O)[C@H](N(Cc2ccco2)C(=O)Cc2ccccc2)C1	.	.	0
O=C(NO)c1cccc(C(=O)N/N=C/c2ccc(OCCO)cc2)c1	3	-11	.
C[C@H](CO)N1C[C@H](C)[C@H](CN(C)CC2CCCCC2)Oc2ccc(NC(=O)Nc3ccc(C(F)(F)F)cc3)cc2C1=O	-45	62*	-1
Cc1ccc(S(=O)(=O)Nc2ccc3c(c2)C(=O)N([C@H](C)CO)C[C@H](C)[C@H](CN(C)C(=O)Nc2ccc(C(F)(F)F)cc2)O3)cc1	.	-2	1
Cc1noc(C)c1S(=O)(=O)Nc1ccc2c(c1)C(=O)N([C@H](C)CO)C[C@@H](C)[C@@H](CN(C)Cc1ccc(C(F)(F)F)cc1)O2	-8	-1	.
COc1ccc(S(=O)(=O)Nc2ccc3c(c2)CC(=O)N([C@H](C)CO)C[C@H](C)[C@@H](CN(C)Cc2ccc(-c4ccccc4)cc2)O3)cc1	.	.	-1
Cc1nnc(Sc2ccc(/C=N/NC(=O)c3ccccc3O)o2)n1C	-20	-8	-1
C[C@H]1CN([C@@H](C)CO)C(=O)Cc2cc(N(C)C)ccc2O[C@@H]1CN(C)Cc1ccccc1	-6	58*	1
COC(=O)CCCCCCC(=O)N/N=C/c1cccc(O)c1O	-17	41	1
COc1cccc(S(=O)(=O)N(C)C[C@@H]2Oc3ncc(-c4ccccc4)cc3C(=O)N([C@H](C)CO)C[C@@H]2C)c1	0	31	.
C=CC[C@]1(C(=O)NCCN2CCOCC2)COC(c2ccc(OCCCO)cc2)=N1	.	.	-1
Cc1ccc(S(=O)(=O)Nc2ccc3c(c2)CC(=O)N([C@@H](C)CO)C[C@@H](C)[C@@H](CN(C)Cc2ccc(-c4ccccc4)cc2)O3)cc1	-9	71*	-1
O=C(NCc1nc2ccccc2[nH]1)C1=C[C@@H](c2coc3ccccc3c2=O)C[C@@H](OCc2ccc(CO)cc2)O1	.	.	-1
Cc1ccc(S(=O)(=O)N(C)C[C@H]2Oc3c(NC(=O)c4nc5ccccc5s4)cccc3C(=O)N([C@H](C)CO)C[C@H]2C)cc1	4	16	.
C[C@H](CO)N1C[C@H](C)[C@H](CN(C)S(=O)(=O)c2cccs2)Oc2c(NC(=O)Nc3ccc(C(F)(F)F)cc3)cccc2C1=O	-102	84*	0
COc1cccc(S(=O)(=O)N(C)C[C@@H]2Oc3ncc(-c4cccc(C(F)(F)F)c4)cc3C(=O)N([C@H](C)CO)C[C@@H]2C)c1	.	57*	.
C[C@@H]1CCCCO[C@@H](CN(C)C(=O)Nc2ccc(F)cc2)[C@@H](C)CN([C@H](C)CO)C(=O)c2cc(NS(=O)(=O)c3ccc(Cl)cc3)ccc2O1	-6	65*	0
O=C(O)CCCCCC(=O)N/N=C/c1cccnc1	-7	-25	.
OCC1CC(c2ccccc2)=NO1 (configuration not stated)	.	.	-1
O=C(CCCCCC(=O)NN=C1CCCC1)NO	.	.	0
C[C@@H]1CN([C@H](C)CO)C(=O)c2cc(NC(=O)Nc3ccc(C(F)(F)F)cc3)ccc2O[C@@H](C)CCCCO[C@H]1CN(C)Cc1ccc2c(c1)OCO2	.	.	1
CC(C)(C)OC(=O)NC1(/C=N/NC(=O)c2ccc(C(=O)NO)cc2)CCCC1	17	-14	.
SMILES	INS-1E rescue	T cruzi HTS	A1 apoptosis 2
C[C@H]1CN([C@@H](C)CO)C(=O)Cc2cc(NS(=O)(=O)c3ccc(Cl)cc3)ccc2O[C@@H]1CN(C)Cc1ccc(C(=O)Nc2ccccc2N)cc1	.	.	1
O=C(CCCCCCC(=O)Nc1ccccc1O)N/N=C/c1cc(Cl)cc(Cl)c1O	2	27	1
O=C(CCCCCCC(=O)Nc1ccccc1O)N/N=C/c1ccc(OCCO)cc1	-13	-3	0
C[C@H]1CN([C@@H](C)CO)C(=O)c2cccc(NC(=O)c3ccncc3)c2O[C@H]1CN(C)Cc1ccc(Cl)c(Cl)c1	-3	86*	0
C[C@@H]1CN([C@H](C)CO)C(=O)Cc2cc(NC(=O)Nc3cccc4ccccc34)ccc2O[C@H]1CN(C)Cc1ccc(Oc2ccccc2)cc1	-10	57*	.
COc1ccc(CN(C)C[C@H]2Oc3ccc(NS(=O)(=O)c4ccc(OC)cc4)cc3CC(=O)N([C@H](C)CO)C[C@H]2C)cc1	3	64*	0
O=C(CCCCCCC(=O)Nc1ccccc1O)N/N=C/c1nccs1	7	3	-1
C[C@H]1CN([C@@H](C)CO)C(=O)c2cccc(NC(=O)Nc3ccc(C(F)(F)F)cc3)c2O[C@H]1CN(C)Cc1ccc2c(c1)OCO2	-34	85*	.
C[C@H]1CN([C@@H](C)CO)C(=O)c2cc(NC(=O)Nc3ccc(F)cc3)ccc2O[C@H]1CN(C)Cc1ccc(-c2ccccc2)cc1	-41	65*	.
Cc1noc(C)c1NC(=O)Nc1cccc2c1O[C@@H](CN(C)S(C)(=O)=O)[C@H](C)CN([C@H](C)CO)C2=O	4	-34	.
C[C@@H]1CCCCO[C@@H](CN(C)S(=O)(=O)c2cccs2)[C@@H](C)CN([C@H](C)CO)C(=O)c2cc(NC(=O)Nc3ccc(C(F)(F)F)cc3)ccc2O1	-12	67*	0
C[C@H](CO)N1C[C@H](C)[C@H](CN(C)S(=O)(=O)c2ccc(F)cc2)Oc2ccc(NC(=O)Nc3ccc(F)cc3)cc2CC1=O	-7	23	-1
C[C@@H]1CN([C@@H](C)CO)C(=O)Cc2cc(NC(=O)CCC(F)(F)F)ccc2O[C@H]1CN(C)Cc1ccc(Oc2ccccc2)cc1	.	.	0
COC(=O)CCCCCCC(=O)N/N=C/c1ccc(N(C)CCO)cc1	1	22	0
C[C@H]1CN([C@@H](C)CO)C(=O)c2cccc(NC(=O)c3cnccn3)c2O[C@@H]1CN(C)Cc1ccc(C(=O)Nc2ccccc2N)cc1	-14	?	0

Compound activity deposited in PubChem by Broad Institute.
